Active and inactive are the calls of the source. The calls are words filed in the database; no cut-off is given here.

For test [1], the target named is T1, Prostaglandin G/H synthase 1 (Ovis aries) (UniProt P05979).
T1 sequence (whole entry): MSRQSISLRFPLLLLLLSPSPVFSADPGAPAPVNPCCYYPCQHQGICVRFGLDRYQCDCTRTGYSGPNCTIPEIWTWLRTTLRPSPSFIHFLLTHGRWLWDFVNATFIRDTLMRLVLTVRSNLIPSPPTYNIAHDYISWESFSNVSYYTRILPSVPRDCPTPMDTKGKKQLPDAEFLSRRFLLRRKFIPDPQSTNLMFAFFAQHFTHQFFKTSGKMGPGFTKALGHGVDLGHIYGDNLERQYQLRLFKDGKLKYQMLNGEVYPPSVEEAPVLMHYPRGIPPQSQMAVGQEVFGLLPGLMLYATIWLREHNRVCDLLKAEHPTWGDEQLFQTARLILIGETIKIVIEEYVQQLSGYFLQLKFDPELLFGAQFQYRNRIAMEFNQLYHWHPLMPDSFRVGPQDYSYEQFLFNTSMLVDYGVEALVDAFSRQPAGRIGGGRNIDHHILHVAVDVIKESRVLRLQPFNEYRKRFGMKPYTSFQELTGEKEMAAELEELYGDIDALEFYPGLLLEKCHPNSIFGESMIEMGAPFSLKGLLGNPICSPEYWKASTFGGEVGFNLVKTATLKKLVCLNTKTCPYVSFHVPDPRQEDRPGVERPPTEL
Description: Inhibition of ovine COX-1 assessed as residual activity at 10 uM using arachidonic acid as substrate preincubated for 5 mins followed by substrate addition and measured after 5 mins by RP-HPLC method relative to control. The essentials: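 Ovine COX-1 (50 U/mL) or human recombinant COX-2 (20 U/mL) in 100 mM Tris pH 8 with 5 mM glutathione, 100 µM EDTA and 5 µM hemoglobin. Pre-incubated with compound or 0.1% DMSO for 5 min at room temperature, then 1 min at 37 °C. Started with AA (5 µM for COX-1, 2 µM for COX-2), run 5 min at 37 °C. 12-HHT measured by RP-HPLC.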

The subject of test [2] is Mus musculus. Description: Effect on IL-6 level in zymosan-induced CD-1 mouse peritonitis model in peritoneal exudate at 10 mg/kg, ip treated with compound for 30 mins after 4 to 24 hrs zymosan stimulation by ELISA. Format: functional, organism-based. An outline of the steps: (§1)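 Male CD-1 mice (10–14 wk, 25–30 g), n = 6/group. Zymosan A (500 mg/kg in PBS, boiled) given i.p.; test compound (0.1–10 mg/kg in DMSO/saline 1:3) i.p. 30 min later. Exudates collected by 2 mL PBS lavage at 4 or 24 h. Cells spun at 4 °C and cytokines in supernatant measured by sandwich ELISA at 450 nm. Values normalized to exudate levels, mean ± S.D.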

Test [3] relates to Mus musculus. Description: Antiinflammatory activity in zymosan-induced CD-1 mouse peritonitis model assessed as reduction in zymosan-induced neutrophil recruitment at 1 mg/kg, ip treated with compound for 30 mins after 4 hrs zymosan stimulation by ELISA. The test is classed as functional, organism-based. An outline of the steps: (§2)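 Male CD-1 mice (10–14 wk, 25–30 g), n = 6/group, injected i.p. with boiled zymosan A (500 mg/kg in PBS). Compound (0.1–10 mg/kg, DMSO/saline 1:3) given i.p. 30 min afterwards. Peritoneal lavage with 2 mL PBS at 4 or 24 h. Total leukocytes counted by automated counter with trypan blue, normalized to exudate. Mean ± S.D.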

For test [4], the system named is Mus musculus. As to the kind of experiment: Antiinflammatory activity in zymosan-induced CD-1 mouse peritonitis model assessed as reduction in zymosan-induced TNF-alpha level in peritoneal exudate at 10 mg/kg, ip treated with compound for 30 mins after 4 hrs zymosan stimulation by ELISA. The test is classed as functional, organism-based. The essentials: as §1
On the technique in general: ELISA stands for enzyme-linked immunosorbent assay.

In test [5] the test system is Mus musculus. Description: Antiinflammatory activity in zymosan-induced CD-1 mouse peritonitis model assessed as reduction in zymosan-induced TNF-alpha level in peritoneal exudate at 10 mg/kg, ip treated with compound for 30 mins after 24 hrs zymosan stimulation by ELISA. The test is classed as functional, organism-based. An outline of the steps:
as §1

In test [6] the test system is Mus musculus. As to the kind of experiment: Effect on IL-10 level in zymosan-induced CD-1 mouse peritonitis model in peritoneal exudate at 10 mg/kg, ip treated with compound for 30 mins after 4 to 24 hrs zymosan stimulation by ELISA. The test is classed as functional, organism-based. An outline of the steps:
as §1

Test [7] has as its system Mus musculus. As to the kind of experiment: Antiinflammatory activity in zymosan-induced CD-1 mouse peritonitis model assessed as reduction in zymosan-induced IL-1beta level in peritoneal exudate at 10 mg/kg, ip treated with compound for 30 mins after 24 hrs zymosan stimulation by ELISA. Format: functional, organism-based. The essentials:
as §1

The test system of test [8] is Mus musculus. Description: Antiinflammatory activity in zymosan-induced CD-1 mouse peritonitis model assessed as reduction in zymosan-induced neutrophil recruitment at 10 mg/kg, ip treated with compound for 30 mins after 4 hrs zymosan stimulation by ELISA. The test is classed as functional, organism-based. The essentials:
as §2

The subject of test [9] is Mus musculus. As to the kind of experiment: Antiinflammatory activity in zymosan-induced CD-1 mouse peritonitis model assessed as reduction in zymosan-induced IL-1beta level in peritoneal exudate at 10 mg/kg, ip treated with compound for 30 mins after 4 hrs zymosan stimulation by ELISA. Format: functional, organism-based. The essentials: as §1
Another test deals with T2, Prostaglandin E synthase (Homo sapiens, UniProt O14684).
T2 sequence (O14684 whole entry): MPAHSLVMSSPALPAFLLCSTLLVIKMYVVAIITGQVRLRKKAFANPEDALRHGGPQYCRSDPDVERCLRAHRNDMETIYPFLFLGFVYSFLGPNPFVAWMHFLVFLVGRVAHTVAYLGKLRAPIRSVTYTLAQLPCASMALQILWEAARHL
As to the kind of experiment: Inhibition of mPGES-1 obtained from IL-beta stimulated human A549 cells microsomes assessed as residual activity by measuring conversion of PGH2 to PGE2 by cell-free RP-HPLC method. Also noted: species or system Microsome. An outline of the steps: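 Microsomes from A549 cells stimulated with IL-1β (1 ng/ml) for 48 h. Diluted in 0.1 M potassium phosphate pH 7.4 with 2.5 mM glutathione. Pre-incubated 15 min on ice with compound (single 10 µM, or 0.03–10 µM for the curve) or 1% DMSO. 20 µM PGH2 added for 1 min; stopped with FeCl3/citric acid containing 11β-PGE2 standard. PGE2 measured by SPE and RP-HPLC. n = 3.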

Regarding `Oc1cccc(CCc2nc(-c3ccc(-c4ccsc4)cc3)no2)c1`, the Activity in [1] was determined as 47.7%.

Turning to `Oc1c(F)c(F)cc(-c2nc(-c3ccc(-c4ccsc4)cc3)no2)c1F`, the outcome with Mus musculus [2] and in the test with Mus musculus [6] was inactive. Also, the outcome in the test on Mus musculus [3], in the test with Mus musculus [4], in the test on Mus musculus [5], in the test on Mus musculus [7], in the test with Mus musculus [8] and with Mus musculus [9] was Active. On Prostaglandin E synthase, the IC50 stood at 3.6 µM.

A word on the IC50: it is the point on the concentration scale where inhibition reaches its midpoint.

The values are drawn from ChEMBL document CHEMBL4840316, “Structure-based screening for the discovery of 1,2,4-oxadiazoles as promising hits for the development of new anti-inflammatory agents interfering with eicosanoid biosynthesis pathways” (Eur J Med Chem, 2021).
